Reference: ChEMBL document CHEMBL1123282, “Antiinflammatory activity of substituted 6-hydroxypyrimido[2,1-f]purine-2,4,8(1H,3H,9H)-triones. Atypical nonsteroidal antiinflammatory agents” (J Med Chem, 1986)

What follows are compounds tested on Rattus norvegicus (assay: In vivo antiinflammatory activity against rats by RPAR(reverse passive Arthus reaction) synovitis method).
Type: functional
Set-up: concentration or dose not given beside the values
Method in brief: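 Lewis rats, oral drug or placebo 1 h before iv BSA (2.28 mg in saline), then intraarticular rabbit anti-BSA (0.54 mg) into one knee and saline into the other, under light anesthesia. Second oral dose at 3 h; the total of both doses is the calculated dose. About 17 h after induction, subpatellar tissue with synovium is excised and weighed. Response is antibody-minus-saline knee weight, tested by analysis of variance.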
Work on `CCCc1c(O)n(-c2ccccc2)c2nc3c(c(=O)n(C)c(=O)n3C)n2c1=O` yielded an Inhibition of 11%. For `CCCCc1c(O)n(Cc2ccc(F)cc2)c2nc3c(c(=O)n(CCCC)c(=O)n3CCCC)n2c1=O`, the Inhibition was 6%. With `CCO/C(O)=c1\c(=O)n(Cc2ccccc2)c2nc3c(c(=O)n(C)c(=O)n3C)n2c1=O` the Inhibition was 0%. `CCCCc1c(O)n(Cc2ccccc2)c2nccn2c1=O` gave an Inhibition of 17%. `Cn1c(=O)c2c(nc3n(Cc4ccccc4)c(O)c(N)c(=O)n23)n(C)c1=O` was tested, and the Inhibition was 11%. `CCCc1c(OC)n2c3c(=O)n(C)c(=O)n(C)c3nc2n(Cc2ccccc2)c1=O` was tested, and the Inhibition was 17%. For `Cc1c(O)n(-c2ccccc2)c2nc3c(c(=O)n(C)c(=O)n3C)n2c1=O`, the Inhibition was 14%. In the case of `CCSCCc1c(O)n(Cc2ccccc2)c2nc3c(c(=O)n(C)c(=O)n3C)n2c1=O`, the Inhibition was 0%. With `CCCCn1c(=O)c2c(nc3n(Cc4ccc(OC)cc4)c(O)c(CCC)c(=O)n23)n(CCCC)c1=O` the Inhibition was 5%. `Cc1c(O)n(Cc2ccc(F)cc2)c2nc3c(c(=O)n(C)c(=O)n3C)n2c1=O` gave an Inhibition of 36%. `Cn1c(=O)c2c(nc3n(Cc4ccccc4)c(O)c(CC(=O)O)c(=O)n23)n(C)c1=O` gave an Inhibition of 11%. In the case of `Cn1c(=O)c2c(nc3n(Cc4ccccc4)c(O)c(Cc4ccccc4)c(=O)n23)n(C)c1=O`, the Inhibition was 16%. For `Cc1c(O)n(Cc2ccccc2)c2nc3c(c(=O)n(C)c(=O)n3C)n2c1=O`, the Inhibition was 8%. With `Cn1c(=O)c2c(nc3n(Cc4ccccc4)c(O)c(CCO)c(=O)n23)n(C)c1=O` the Inhibition was 17%. `CC(C)c1c(O)n(CCc2ccccc2)c2nc3c(c(=O)n(C)c(=O)n3C)n2c1=O` showed an Inhibition of 17%. For `CC(C)Cc1c(O)n(-c2ccccc2)c2nc3c(c(=O)n(C)c(=O)n3C)n2c1=O`, the Inhibition was 16%. Work on `Cn1c(=O)c2c(nc3n(Cc4ccccc4)c(O)cc(=O)n23)n(C)c1=O` yielded an Inhibition of 11%. In the case of `CCS(=O)(=O)CCc1c(O)n(Cc2ccccc2)c2nc3c(c(=O)n(C)c(=O)n3C)n2c1=O`, the Inhibition was 6%. For `CC(C)c1c(O)n(Cc2ccccc2)c2nc3c(c(=O)n(C)c(=O)n3C)n2c1=O`, the Inhibition was 0%. In the case of `CCCc1c(O)n(-c2ccc(F)cc2)c2nc3c(c(=O)n(C)c(=O)n3C)n2c1=O`, the Inhibition was 27%. In the case of `CCCc1c(O)n(Cc2ccc(Cl)cc2)c2nc3c(c(=O)n(C)c(=O)n3C)n2c1=O`, the Inhibition was 53%. Compound `CCCCn1c(=O)c2c(nc3n(Cc4ccc(F)cc4)c(O)c(CCC)c(=O)n23)n(CCCC)c1=O` has an Inhibition of 8%. For `CN(C)CCc1c(O)n(Cc2ccccc2)c2nc3c(c(=O)n(C)c(=O)n3C)n2c1=O`, the Inhibition was 0%. In the case of `CCCCn1c(=O)c2c(nc3n(Cc4ccccc4)c(O)c(CCC)c(=O)n23)n(CCCC)c1=O`, the Inhibition was 12%. `CC[S+]([O-])CCc1c(O)n(Cc2ccccc2)c2nc3c(c(=O)n(C)c(=O)n3C)n2c1=O` (stereo unspecified) was tested, and the Inhibition was 0%. With `CCCc1c(O)n(Cc2ccc(OC)cc2)c2nc3c(c(=O)n(C)c(=O)n3C)n2c1=O` the Inhibition was 11%. `Cn1c(=O)c2c(nc3n(Cc4ccc(F)cc4)c(O)c(Cc4ccccc4)c(=O)n23)n(C)c1=O` gave an Inhibition of 10%. With `CC(=O)OCCc1c(O)n(Cc2ccccc2)c2nc3c(c(=O)n(C)c(=O)n3C)n2c1=O` the Inhibition was 1%. `CC(C)Cc1c(O)n(Cc2ccccc2)c2nc3c(c(=O)n(C)c(=O)n3C)n2c1=O` showed an Inhibition of 17%. Compound `CCCCc1c(O)n(Cc2ccc(Cl)cc2)c2nc3c(c(=O)n(C)c(=O)n3C)n2c1=O` has an Inhibition of 16%. `CCCCc1c(O)n(-c2ccccc2)c2nc3c(c(=O)n(C)c(=O)n3C)n2c1=O` was tested, and the Inhibition was 11%. Work on `CCCCn1c(=O)c2c(nc3n(Cc4cccs4)c(O)c(CCC)c(=O)n23)n(CCCC)c1=O` yielded an Inhibition of 14%. Work on `CCCCn1c(=O)c2c(nc3n(Cc4ccccc4)c(O)c(C)c(=O)n23)n(CCCC)c1=O` yielded an Inhibition of 27%. Compound `Cc1c(O)n(CCc2ccccc2)c2nc3c(c(=O)n(C)c(=O)n3C)n2c1=O` has an Inhibition of 14%. Compound `CC(=O)Nc1c(O)n(Cc2ccccc2)c2nc3c(c(=O)n(C)c(=O)n3C)n2c1=O` has an Inhibition of 20%. In the case of `CCCCC1C(=O)N(Cc2ccccc2)c2nc3ccccc3n2C1=O` (stereo unspecified), the Inhibition was 0%.
